PostGolgi yeast = phenotypic screen on post-Golgi transport, primary screen. post-Golgi transport phenotypic cell assay. inhibition, % at 10 µM. 0.9% of 98,000 active. AID 739, 2007;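 note: yeast cells grown in 1536-well plates; yeast grown about 18 h at 30C before absorbance read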
tolC growth inh = growth inhibitors of E. coli tolC mutant, primary screen, strain BW25113 ΔtolC::kan, 384-well | 2.2% of 65,000 active | AID 573, 2007 | OD615 | growth inhibition, % at 10 µM (by protocol);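 active = growth inhibition at or above a cutoff equal to the mean over every tested compound plus 3 SD, cut at about 60% in these data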;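 note: growth measured after 20 h incubation at 37 °C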
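Signal: optical density read at 615 nm; Assay system: E. coli ΔtolC::kan strain BW25113; Times: 20 h incubation with compound, 37 °C; Dosing: 10 µM final, single dose.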
PostGolgi ctrl = growth inhibition of yeast control strain, primary screen, counter-screen for post-Golgi transport modulator project. efflux-deficient yeast background strain, growth absorbance A615, 16 h. inhibition, % at 10 µM. 5% of 98,000 active
Ecoli WT expand = growth inhibitors of wild-type E. coli, primary screen, strain BW25113, expanded library, OD600; OD600 absorbance; growth inhibition, % at 100 µM; 0.15% of 98,000 active; AID 710, 2007;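 active = growth inhibition above about 50% at one test dose, limit read from the data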;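 note: growth measured after 20 h incubation at 37 °C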
Of the large screens only hits and unclear results are named; the others gave an inactive call. Most compounds without a hit are left out; they make up all but 6.3% or so of the library. Cut-off read from the data, not from the text of the source, unless noted: active = inhibition above about 30%; inactive = the rest.

O=C(Nc1nc(COc2ccccc2)cs1)C12CC3CC(CC(C3)C1)C2	PostGolgi ctrl 37.0 (no result: tolC growth inh)
c1ccc(Cn2nnnc2C(c2cccnc2)N2CCN(c3ccccc3)CC2)cc1 (stereo unspecified)	PostGolgi yeast 92, PostGolgi ctrl 90
Cc1cccc(OCCNc2cc(N3CCOCC3)ccc2[N+](=O)[O-])c1	PostGolgi ctrl 66 (no result: tolC growth inh)
COc1ccc(C)cc1NC(=O)CN1CCN(C/C=C/c2ccccc2)CC1	none (no result: tolC growth inh)
CCCOc1ccc(C(=O)NNC(=S)NC(=O)CC)cc1	PostGolgi yeast 76, PostGolgi ctrl 99, Ecoli WT expand 68 (no result: tolC growth inh)
Nc1c2c(nc3ccn(-c4ccccc4)c(=O)c13)CCCCC2	none
CCOC(=O)C(Oc1ccc(=O)n(-c2ccccc2)n1)C(C)=O (stereo unspecified)	none
COc1cc(NC(=O)c2nnn(Cc3ccc(SC)cc3)c2N)cc(OC)c1	none
CCOc1ccc(OCC)c(-c2c(=O)n(OCc3ccc(C(C)(C)C)cc3)c3ccccc3[n+]2[O-])c1	none (no result: tolC growth inh)
COc1ccc(C(=O)c2ccc(CC#N)s2)cc1	none (no result: tolC growth inh)
COc1ccccc1N1CCN(C2CCN(C(=O)c3cc(OC)c(OC)c(OC)c3)CC2)CC1	PostGolgi yeast 36
COCCNC(=O)C1CC(c2cccc(OC)c2)=NO1 (stereo unspecified)	PostGolgi ctrl 37
Cc1cc(=O)n2c(-c3ccccc3C)n[nH]c2n1	PostGolgi yeast 31
CCSc1nn2c(=O)c3ccccc3nc2s1	none (no result: tolC growth inh)
CCn1c2ccccc2c2cc(NC(=O)c3cc(OC)c(OC)c(OC)c3)ccc21	none (no result: tolC growth inh)
CC1CCCC(C)N1CCNC(=O)CCn1nc(-c2ccccc2)ccc1=O (stereo unspecified)	none
NC(=S)Nc1nc2ccccc2[nH]c1=O	none (no result: tolC growth inh)
Cc1cc(NC(=O)COC(=O)c2cc(S(=O)(=O)N3CCOCC3)ccc2N2CCCCC2)no1	none (no result: tolC growth inh)
CCn1c(=N)n(CC(=O)C23CC4CC(CC(C4)C2)C3)c2ccccc21	tolC growth inh 99, PostGolgi ctrl 35
CCCOc1ccccc1C1CC(=O)Nc2cc3c(cc21)OCCO3 (stereo unspecified)	tolC growth inh 85
COc1ccc(-c2cc(C3CCN(c4ccc(C(C)=O)cc4[N+](=O)[O-])CC3)[nH]n2)cc1	PostGolgi ctrl 37 (no result: tolC growth inh)
COc1cccc2sc(Nc3nc(-c4ccccn4)cs3)nc12	PostGolgi yeast 98, tolC growth inh 98, PostGolgi ctrl 87
COCc1nnc(NC(=O)c2ccc(S(=O)(=O)N(C)c3ccccc3)cc2)o1	tolC growth inh 86.9
CS(=O)(=O)N(Cc1ccccc1)c1ccc(C(=O)Nc2ccc3c(c2)OCO3)cc1	none (no result: tolC growth inh)
Cc1nnc2n(Cc3ccccc3)c(=O)c3c4c(sc3n12)COC(C(C)C)C4 (stereo unspecified)	PostGolgi ctrl 71
O=C(CSc1nnc(Cc2ccccc2)o1)Nc1ccc2c(c1)OCO2	none (no result: tolC growth inh)
COC(=O)c1ccccc1NC(=O)c1cc2ncc(Br)cn2n1	none
O=C1NCCCC1C(=O)N1CCN(C(=O)C2CCCNC2=O)CC1 (stereo unspecified)	none (no result: PostGolgi yeast, PostGolgi ctrl, Ecoli WT expand)
CCOc1ccc(-c2cc(N)n(S(=O)(=O)c3ccc(OC)c(OC)c3)n2)cc1	none (no result: tolC growth inh)
CNC(=O)Nc1cccc(C(F)(F)F)c1	none
CCC(CC)NC(=O)Cc1ccccc1[N+](=O)[O-]	none (no result: tolC growth inh)
CC1CCCN(C(=O)c2ccc3c(=O)n(Cc4ccc5c(c4)OCO5)c(=S)[nH]c3c2)C1 (stereo unspecified)	PostGolgi ctrl 47 (no result: tolC growth inh)
O=C(Nc1ccc(CN2CCOCC2)cc1)c1ccc(-c2ccc(Br)cc2)o1	tolC growth inh 100, PostGolgi ctrl 60
CCCCCCOC(=O)C(C#N)c1nc2ccccc2nc1N1CCOCC1 (stereo unspecified)	none
C=CCn1c(SCC(=O)N2CCN(C(=O)c3ccco3)CC2)nc2sc(CC)cc2c1=O	none
CC(C)(C)n1nnnc1C(c1cccc(C#N)c1)N1CCC(Cc2ccccc2)CC1 (stereo unspecified)	PostGolgi ctrl 43
O=C(CN1CCN(c2ccccn2)CC1)Nc1ccc(Oc2ccccc2)cc1	PostGolgi yeast 58.3
CC(=O)Nc1ccccc1NS(=O)(=O)c1ccc(Cl)cc1	PostGolgi yeast 36.4 (no result: tolC growth inh)
Cc1ccc2nc(NC(=O)C(NS(=O)(=O)c3cccc4nsnc34)C(C)C)sc2c1 (stereo unspecified)	none (no result: tolC growth inh)
Cc1cc(=O)oc(C)c1C(=O)OCC(=O)c1ccccc1	none
CCOc1ccc(S(=O)(=O)Nc2ccc(F)cc2)c(C)c1C	PostGolgi ctrl 55 (no result: tolC growth inh)
CCn1c(=O)n(CC)c2cc(S(=O)(=O)Nc3cc(C)cc(C)c3C#N)ccc21	none (no result: tolC growth inh)
N#CCCCCN1c2cccc3cccc(c23)S1(=O)=O	none
C=CCNC(=S)NNC(=O)c1ccc(OCC)cc1	none (no result: tolC growth inh)
COc1ccccc1N1CCN(c2ncnc3c2oc2ccccc23)CC1	PostGolgi ctrl 38
CN(C)c1ccc(N2CN=C3SCC(=O)N3C2)cc1	none (no result: tolC growth inh)
CC1(C)Cc2c(C#N)c(NCCCO)nc(-c3ccccc3)c2CO1	PostGolgi ctrl 85
CN(C(=O)CSc1nc(N)nn1-c1ccccc1)c1ccccc1	none
Clc1ccc2nc(CN3CCCCC3)cn2c1	none
N#CCCC12CCCCC1=Nc1ccccc12 (stereo unspecified)	none (no result: PostGolgi yeast, PostGolgi ctrl, Ecoli WT expand)
Cc1ccc(Cl)cc1N1CCN(C(=O)c2ccc(NS(=O)(=O)c3c(C)noc3C)cc2)CC1	tolC growth inh 71
O=C(Nc1nnc(C2CC2)s1)c1cc(S(=O)(=O)N2CCN(c3ccccc3)CC2)ccc1Cl	PostGolgi ctrl 33 (no result: tolC growth inh)
O=C(Nc1nnc(C2CC2)s1)c1cc(-c2ccccc2)nn1-c1ccccc1	PostGolgi yeast 39, tolC growth inh 67
CCOc1ccc(N(CC(=O)Nc2ccc(C)cc2)S(=O)(=O)c2c(C)noc2C)cc1	none
CCOC(=O)N1CCC(N(CCOC)C(=O)Nc2ccc(CC)cc2)CC1	none
CC1(C)COCN1S(=O)(=O)c1ccc(C(=O)Nc2nnc(-c3ccc(Cl)s3)o2)cc1	tolC growth inh 99
CCOc1ccc(Cl)cc1CSc1n[nH]c(CC)n1	PostGolgi ctrl 34
CC(C)(C)n1nnnc1C(c1cccnc1)N1CCN(c2ccccc2)CC1 (stereo unspecified)	PostGolgi yeast 92, PostGolgi ctrl 76 (no result: tolC growth inh)
COc1ccc(C2N(S(=O)(=O)c3ccccc3)CCN2S(=O)(=O)c2ccc(C)cc2)cc1 (stereo unspecified)	none (no result: tolC growth inh)
Cc1ccc(S(=O)(=O)N/N=C2/CC(c3ccccc3)Oc3ccccc32)cc1 (stereo unspecified)	PostGolgi ctrl 33 (no result: tolC growth inh)
COc1cccc(NC(=O)c2ccccc2-c2nc(-c3cccc(C)c3)no2)c1	PostGolgi ctrl 34
CC1CCN(Cc2ccc(NC(=O)CC3Oc4ccccc4NC3=O)cc2)CC1 (stereo unspecified)	none
Cc1cc(C)c(Cn2cnc(-c3ccc([N+](=O)[O-])cc3)c2)c(C)c1	PostGolgi ctrl 33 (no result: tolC growth inh)
CCn1cc(C(=O)NCc2cccs2)c(=O)c2cc(S(=O)(=O)N3CCOCC3)ccc21	none (no result: PostGolgi yeast, PostGolgi ctrl, Ecoli WT expand)
c1ccc(Oc2ccc(-n3cnnn3)cc2)cc1	none
O=C(c1ccc(Cl)cc1)c1oc2ccccc2c1CS(=O)(=O)c1ccccc1	PostGolgi ctrl 31 (no result: tolC growth inh)
CCCc1cc(=O)[nH]c(SCC(=O)NC(=O)c2ccccc2)n1	PostGolgi ctrl 32 (no result: tolC growth inh)
O=C(NCc1ccc2c(c1)OCO2)c1ccc(CN2CCOCC2)cc1	PostGolgi ctrl 32.9
Cc1ccc(S(=O)(=O)N2CCN(C(=O)N(c3ccccc3)c3ccccc3)CC2)cc1	PostGolgi ctrl 94 (no result: tolC growth inh)

Source: PubChem BioAssay (SRMLSC)
